Experimental findings from BindingDB's records for doi:10.1021/np970237h (University of Antwerp, 1998) are described below.

The target of the test is Xanthine dehydrogenase/oxidase (Homo sapiens, UniProt P47989). Nature of the test: Inhibition of xanthine oxidase assessed as decrease in uric acid production by spectrophotometry. The method in brief:
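Flavonoid at various concentrations with 50 µM xanthine, 0.2 mM hydroxylamine and 0.1 mM EDTA. Stopped with HCl, then uric acid read as absorbance at 290 nm against an enzyme-free blank. IC50 by linear regression.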

Xanthine dehydrogenase/oxidase, sequence (P47989 whole entry): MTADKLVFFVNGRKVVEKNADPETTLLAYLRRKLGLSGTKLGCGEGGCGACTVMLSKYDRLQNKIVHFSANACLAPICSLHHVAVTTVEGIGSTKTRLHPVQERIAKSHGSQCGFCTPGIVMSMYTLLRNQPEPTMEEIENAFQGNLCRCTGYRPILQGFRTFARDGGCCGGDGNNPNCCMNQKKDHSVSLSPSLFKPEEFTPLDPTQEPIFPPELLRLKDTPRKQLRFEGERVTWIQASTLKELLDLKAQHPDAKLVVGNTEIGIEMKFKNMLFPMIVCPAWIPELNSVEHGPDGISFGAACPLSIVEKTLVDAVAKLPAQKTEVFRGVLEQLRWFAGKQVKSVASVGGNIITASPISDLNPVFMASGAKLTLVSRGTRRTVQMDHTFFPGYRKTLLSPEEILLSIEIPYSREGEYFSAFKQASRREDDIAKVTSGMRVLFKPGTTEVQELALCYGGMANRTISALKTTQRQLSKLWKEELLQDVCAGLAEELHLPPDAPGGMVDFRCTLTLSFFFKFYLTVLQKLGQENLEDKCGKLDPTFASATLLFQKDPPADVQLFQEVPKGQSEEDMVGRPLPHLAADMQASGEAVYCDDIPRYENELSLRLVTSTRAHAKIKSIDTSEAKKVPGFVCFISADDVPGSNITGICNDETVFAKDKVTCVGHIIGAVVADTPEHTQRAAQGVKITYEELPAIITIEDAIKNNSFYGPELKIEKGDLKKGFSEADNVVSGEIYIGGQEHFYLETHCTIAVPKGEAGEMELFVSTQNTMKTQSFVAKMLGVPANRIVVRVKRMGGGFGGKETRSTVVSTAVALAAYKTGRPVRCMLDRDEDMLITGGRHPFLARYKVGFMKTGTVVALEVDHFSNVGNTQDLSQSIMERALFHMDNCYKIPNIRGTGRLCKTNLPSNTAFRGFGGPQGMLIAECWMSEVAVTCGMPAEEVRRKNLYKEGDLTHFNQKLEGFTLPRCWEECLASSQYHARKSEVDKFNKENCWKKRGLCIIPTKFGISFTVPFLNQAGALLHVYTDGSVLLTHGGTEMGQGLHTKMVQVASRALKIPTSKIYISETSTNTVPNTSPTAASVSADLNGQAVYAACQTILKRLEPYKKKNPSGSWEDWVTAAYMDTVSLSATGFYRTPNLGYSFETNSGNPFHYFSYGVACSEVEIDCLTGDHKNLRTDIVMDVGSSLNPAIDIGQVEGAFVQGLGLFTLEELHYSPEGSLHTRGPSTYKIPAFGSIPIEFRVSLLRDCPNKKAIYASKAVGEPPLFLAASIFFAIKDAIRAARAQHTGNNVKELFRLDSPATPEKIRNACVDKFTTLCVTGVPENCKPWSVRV

Consider `O=C(C=Cc1ccc(O)cc1)OC[C@H]1O[C@@H](Oc2c(-c3ccc(O)cc3)oc3cc(O)cc(=O)c-3c2O)[C@H](O)[C@@H](O)[C@@H]1O` [kaempferol-3-beta-D-(6-O-trans-p-coumaroyl)glucopyranoside], for which the IC50 was greater than 100 µM.

With `C[C@@H]1O[C@@H](Oc2c(-c3ccc(O)c(O)c3)oc3cc(O)cc(=O)c-3c2O)[C@H](O)[C@H](O)[C@H]1O`, the IC50 is greater than 100 µM.

The IC50 is the concentration at which inhibition is half-maximal.
